In ChEMBL document CHEMBL1275394, “Design, synthesis, and biological evaluation of novel hybrid dicaffeoyltartaric/diketo acid and tetrazole-substituted L-chicoric acid analogue inhibitors of human immunodeficiency virus type 1 integrase” (J Med Chem, 2010):

Experiments:
MT2 = experiment: Cytotoxicity against human MT2 cells assessed as concentration required to 5% inhibition of cell growth relative to control; format: cell-based
In short: (§1)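 MT-2 cells were grown in RPMI-1640 without antibiotics and exposed to compound. CT50 and CT5 are the concentrations inhibiting cellular replication by 50% and 5% relative to untreated control; CT5 corresponds to 95% viable cells. Values are the mean of triplicate assays with SD.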

[1] = Cytotoxicity against human MT2 cells assessed as concentration required to 50% inhibition of cell growth relative to control; format: cell-based; settings: read-out: Activity; in short: as §1
[2] = Inhibition of HIV NL4-3 recombinant histidine-tagged integrase 3'-end processing activity expressed in Escherichia coli BL21 (DE3); design: species or system Human immunodeficiency virus
In short: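 N-terminal 6-His-tagged HIV-1 NL4-3 IN expressed in E. coli BL21 DE3 pLysS, Ni2+ affinity purified (>95%), stored at -80 °C. The 32P-labeled blunt-end V1/V2 duplex mimicking the viral LTR was incubated with IN and increasing compound concentrations at 37 °C for 1 h, in triplicate. Products were resolved by denaturing PAGE and quantified by phosphorimager. 3'-processing was read as the 21mer to 19mer conversion.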

[3] = tested on: Human immunodeficiency virus; experiment: Antiviral activity against HIV LAI infected in human MT2 cells assessed as protection against virus-induced cytopathic effect; format: functional, organism-based; settings: Human immunodeficiency virus 1, LAI
In short: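 MT-2 cells were cultured in RPMI-1640 without antibiotics and infected with HIV LAI. EC50 is the concentration protecting 50% of cells from virus-induced cytopathic effect. Values are the mean of triplicate assays with SD.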

[4] = Inhibition of HIV NL4-3 recombinant histidine-tagged integrase strand transfer activity expressed in Escherichia coli BL21 (DE3); design: species or system Human immunodeficiency virus
[5] = Therapeutic index, ratio of CT50 for human MT2 cells to EC50 for HIV LAI; format: cell-based; settings: read-out: TI

O=C(O)/C(O)=C/C(=O)c1ccc(O)c(O)c1
Activity (MT2): 67 µM
CC50 [1]: 178000 nM
IC50 [2]: 470 nM
EC50 [3]: > 67000 nM
IC50 [4]: 1130 nM

COC(=O)/C(O)=C/C(=O)c1ccc(O)c(O)c1
Activity (MT2): 36 µM
CC50 [1]: 182000 nM
IC50 [2]: 2810 nM
EC50 [3]: > 36000 nM
IC50 [4]: 1890 nM

O=C(/C=C(\O)C(=O)O)/C=C/c1ccc(O)c(O)c1
Activity (MT2): 32 µM
CC50 [1]: 80000 nM
IC50 [2]: 1100 nM
EC50 [3]: > 36000 nM
IC50 [4]: 810 nM

COC(=O)/C(O)=C/C(=O)c1ccc(NC(=O)/C=C/c2ccc(O)c(O)c2)cc1
Activity (MT2): 12.4 µM
CC50 [1]: 39500 nM
IC50 [2]: 1820 nM
EC50 [3]: > 54000 nM
IC50 [4]: 1380 nM

O=C(/C=C/c1ccc(O)c(O)c1)Nc1ccccc1C(=O)/C=C(\O)C(=O)O
Activity (MT2): 23.3 µM
CC50 [1]: 53000 nM
IC50 [2]: 2280 nM
EC50 [3]: > 37500 nM
IC50 [4]: 2550 nM

O=C(/C=C/c1ccc(O)c(O)c1)Nc1cccc(C(=O)/C=C(\O)C(=O)O)c1
Activity (MT2): 20.4 µM
CC50 [1]: 52800 nM
IC50 [2]: 110 nM
EC50 [3]: > 34000 nM
IC50 [4]: 360 nM

O=C(/C=C/c1ccc(O)c(O)c1)Nc1cc(NC(=O)/C=C/c2ccc(O)c(O)c2)cc(C(=O)/C=C(\O)C(=O)O)c1
Activity (MT2): > 50.7 µM
CC50 [1]: > 50700 nM
IC50 [2]: 120 nM
EC50 [3]: > 51000 nM
IC50 [4]: 130 nM

COC(=O)/C(O)=C/C(=O)c1cc(NC(=O)/C=C/c2ccc(O)c(O)c2)cc(NC(=O)/C=C/c2ccc(O)c(O)c2)c1
Activity (MT2): > 47.7 µM
CC50 [1]: > 47700 nM
IC50 [2]: 750 nM
EC50 [3]: > 48000 nM
IC50 [4]: 630 nM

O=C(/C=C/c1ccc(O)c(O)c1)O[C@@H](C(=O)O)[C@@H](OC(=O)c1cccn1Cc1ccc(F)cc1)C(=O)O
Activity (MT2): 41.8 µM
CC50 [1]: 399000 nM
IC50 [2]: 4050 nM
EC50 [3]: 110000 nM
IC50 [4]: 1270 nM

NC(=O)[C@H](OC(=O)/C=C/c1ccc(O)c(O)c1)[C@@H](OC(=O)/C=C/c1ccc(O)c(O)c1)c1nnn[nH]1
Activity (MT2): 5.7 µM
CC50 [1]: 31900 nM
IC50 [2]: 210 nM
EC50 [3]: 420 nM
IC50 [4]: 270 nM
selectivity ratio [5]: > 350

O=C(/C=C/c1ccc(O)c(O)c1)O[C@@H](c1nnn[nH]1)[C@@H](OC(=O)/C=C/c1ccc(O)c(O)c1)c1nnn[nH]1
Activity (MT2): 28.4 µM
CC50 [1]: 422000 nM
IC50 [2]: 340 nM
EC50 [3]: 330 nM
IC50 [4]: 440 nM
selectivity ratio [5]: > 350

O=C(O[C@@H](C(=O)O)[C@@H](O)C(=O)O)c1cccn1Cc1ccc(F)cc1
Activity (MT2): 60.8 µM
CC50 [1]: 792000 nM
IC50 [2]: 277000 nM
EC50 [3]: > 170000 nM
IC50 [4]: 47300 nM

O=C(O[C@@H](C(=O)O)[C@@H](OC(=O)c1cccn1Cc1ccc(F)cc1)C(=O)O)c1cccn1Cc1ccc(F)cc1
Activity (MT2): 28.7 µM
CC50 [1]: 374000 nM
IC50 [2]: 136000 nM
EC50 [3]: > 90500 nM
IC50 [4]: 74200 nM

O=C(/C=C/c1ccc(O)c(O)c1)Nc1ccc(C(=O)/C=C(\O)C(=O)O)cc1
Activity (MT2): 26.1 µM
CC50 [1]: 47200 nM
IC50 [2]: 400 nM
EC50 [3]: > 16900 nM
IC50 [4]: 350 nM

O=C(O)C(=O)CC(=O)c1cccn1Cc1ccc(F)cc1
Activity (MT2): > 69.3 µM
CC50 [1]: > 69300 nM
IC50 [2]: 13000 nM
EC50 [3]: 400 nM
IC50 [4]: 140 nM

O=C(/C=C/c1ccc(O)c(O)c1)OCC(OC(=O)/C=C/c1ccc(O)c(O)c1)c1nnn[nH]1 (racemic)
Activity (MT2): > 42.5 µM
CC50 [1]: > 42500 nM
IC50 [2]: 140 nM
EC50 [3]: 850 nM
IC50 [4]: 120 nM

O=C(/C=C/c1cc(O)c(O)c(O)c1)OC(c1nnn[nH]1)C(OC(=O)/C=C/c1cc(O)c(O)c(O)c1)c1nnn[nH]1 (single isomer, unassigned)
Activity (MT2): 11.3 µM
CC50 [1]: 48900 nM
IC50 [2]: 390 nM
EC50 [3]: 60 nM
IC50 [4]: 210 nM
selectivity ratio [5]: > 350

O=C(/C=C/c1ccc(O)c(O)c1)O[C@@H](C(=O)O)[C@@H](O)C(=O)O [CAFTARIC ACID]
Activity (MT2): 49.6 µM
CC50 [1]: 325000 nM
IC50 [2]: 19100 nM
EC50 [3]: 80500 nM
IC50 [4]: 6080 nM

O=C(/C=C/c1ccc(O)c(O)c1)O[C@@H](C(=O)O)[C@@H](OC(=O)/C=C/c1ccc(O)c(O)c1)C(=O)O [CICHORIC ACID]
Activity (MT2): 41 µM
CC50 [1]: 124000 nM
IC50 [2]: 220 nM
EC50 [3]: 810 nM
IC50 [4]: 270 nM
